Our source for the Activity, EC50 and fold change (FC) values is ChEMBL document CHEMBL1268912, “Antidiabetic and antiobesity effects of Ampkinone (6f), a novel small molecule activator of AMP-activated protein kinase” (J Med Chem, 2010).

A short description of experiment [1]: Activation of ACC phosphorylation at S79 at 10 uM by Western blotting relative to control. In short, it runs like this: (§1)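 L6 cells, serum-starved 6 h, treated with 10 μM for set times (10 min to 6 h). RIPA lysates (40 μg) run on SDS-PAGE and blotted to nitrocellulose. Blocked in TBS-Tween with 5% milk. Probed overnight at 4 °C with anti-ACC (pS79) or anti-AMPK (pT172) and the total-protein antibodies. HRP secondary antibody, ECL detection.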
(In western blotting, separated proteins are transferred to a membrane and probed.)

Experiment [2] is described as follows: Activation of AMPK assessed as phosphorylation of T172 at 10 uM by Western blotting relative to control. In short, it runs like this: as §1
Experiment [3] in a line: Induction of AMPK phosphorylation in […] cells […]. It is filed as cell-based. Particulars: L6, 10 min.
Experiment [4] concerns C2L12. Kind of experiment: Induction of ACC phosphorylation in mouse […] cells after 1 hr.
The test system of experiment [5] is Mus musculus. Kind of experiment: Antiobesity activity in diet induced obese mouse assessed as change in food intake at 10 mg/kg, sc qd. It is filed as functional, organism-based. Further details: dose 10 mg/kg. The essentials:
(§2)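 DIO C57BL/6J males (high-fat diet, 60% of calories from fat, for 8 weeks) were given 10 mg/kg/day sc in PEG400 or vehicle for 30 days, n = 7 per group. Body weight and food intake were recorded every 3 days.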

In experiment [6] the test system is Mus musculus. Kind of experiment: Antidiabetic activity in diet induced obese mouse assessed as reduction in glucose level at 10 mg/kg, sc qd. Type of experiment: functional, organism-based. Also noted: dose 10 mg/kg. In short, it runs like this: (§3)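 DIO mice were male C57BL/6J fed a 60%-fat diet from 4 weeks of age for 8 weeks. Dosed 10 mg/kg/day sc in PEG400 or vehicle for 1 month, n = 7 per group. Serum insulin was measured by mouse insulin ELISA and blood glucose by glucometer. Mean ± SD; Student's t test/ANOVA.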

In experiment [7] the test system is 3T3-L1. Kind of experiment: Induction of AMPK phosphorylation in mouse 3T3L1 cells after 1 hr.
For experiment [8], the system named is L6 (Rattus norvegicus). Kind of experiment: Increase in AMPK-mediated glucose uptake in rat L6 cells by confocal laser scanning microscopy in presence of compound C.
The subject of experiment [9] is Mus musculus. Kind of experiment: Antidiabetic activity in diet induced obese mouse assessed as reduction in insulin level at 10 mg/kg, sc qd. Further details: dose 10 mg/kg. It is filed as functional, organism-based. In short, it runs like this: as §3
The subject of experiment [10] is C2C12. Kind of experiment: Increase in AMPK-mediated glucose uptake in mouse C2C12 cells assessed as increase in fluorescent intensity by confocal laser scanning microscopy. It is filed as cell-based. In short, it runs like this:
(§4)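 C2C12 myocytes were differentiated in 2% horse serum, held in low-glucose serum-free medium for 4 h, then treated for 1 h in glucose-free DMEM at 10 μM. In the CLSM chamber at 37 °C, 5 μM Cy3-Glc-R was injected and images taken every 7 s to follow fluorescence uptake.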

Experiment [11] deals with 3T3-L1. Kind of experiment: Induction of ACC phosphorylation in mouse 3T3L1 cells after 1 hr.
Experiment [12] deals with C2C12. Kind of experiment: Increase in AMPK-mediated glucose uptake in mouse C2C12 cells by confocal laser scanning microscopy. It is filed as cell-based. In short, it runs like this: as §4
Experiment [13] concerns Mus musculus. Kind of experiment: Induction of AMPK phosphorylation in diet induced obese mouse liver at 10 mg/kg, sc qd by immunoblotting. Type of experiment: functional, organism-based. Further details: dose 10 mg/kg. In short, it runs like this: (§5)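 DIO mice were dosed 10 mg/kg/day sc in PEG400 or vehicle for 1 month, n = 7 per group, then fasted 24 h. Liver and muscle lysates were immunoblotted for phospho-AMPK/ACC and the total proteins.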

Experiment [14] has as its system C2L12. Kind of experiment: Induction of AMPK phosphorylation in mouse […] cells after 1 hr.
Experiment [15] has as its system L6. Kind of experiment: Induction of ACC phosphorylation in […] cells after 10 mins. Type of experiment: cell-based. The essentials:
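L6, C2C12 or 3T3-L1 cells, serum-starved 6 h, were treated for 1 h with graded concentrations (0–20 μM); L6 cells were also given a 10 μM time course. Lysates were immunoblotted for AMPK pT172, ACC pS79 and the total proteins, with ECL detection.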

The target of experiment [16] is T1, Serine/threonine-protein kinase STK11 (Homo sapiens) (UniProt Q15831).
T1 sequence (whole entry): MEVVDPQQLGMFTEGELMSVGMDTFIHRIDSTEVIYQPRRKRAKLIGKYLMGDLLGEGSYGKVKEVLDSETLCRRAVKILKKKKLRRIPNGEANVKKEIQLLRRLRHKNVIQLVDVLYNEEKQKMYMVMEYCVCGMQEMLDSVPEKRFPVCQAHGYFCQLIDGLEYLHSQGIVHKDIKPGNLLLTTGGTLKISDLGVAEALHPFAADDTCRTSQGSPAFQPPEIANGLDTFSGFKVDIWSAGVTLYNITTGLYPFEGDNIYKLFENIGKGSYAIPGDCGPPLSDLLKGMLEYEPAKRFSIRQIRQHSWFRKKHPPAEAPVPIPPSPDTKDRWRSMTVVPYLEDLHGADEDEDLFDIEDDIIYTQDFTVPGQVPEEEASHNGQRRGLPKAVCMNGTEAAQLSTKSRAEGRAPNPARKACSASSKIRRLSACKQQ
Kind of experiment: Activation of LKB1 expressed in human HeLa cells assessed as increase in AMPK phosphorylation. Type of experiment: cell-based. In short, it runs like this: (§6)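 HeLa cells lack endogenous LKB1. They were transfected for 24 h with HA-tagged LKB1 in pcDNA3.1 or mock-transfected. After 6 h serum starvation, cells were exposed to 10 μM for set times. Lysates were immunoblotted for AMPK (pT172), total AMPK and HA.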

The subject of experiment [17] is Mus musculus. Kind of experiment: Antiobesity activity in diet induced obese mouse assessed as change in body weight at 10 mg/kg, sc qd. Also noted: dose 10 mg/kg. It is filed as functional, organism-based. The essentials:
as §2

The test system of experiment [18] is Mus musculus. Kind of experiment: Induction of AMPK phosphorylation in diet induced obese mouse muscle at 10 mg/kg, sc qd by immunoblotting. It is filed as functional, organism-based. Further details: dose 10 mg/kg. The essentials: as §5
For experiment [19], the target named is AMP-activated protein kinase, AMPK (Homo sapiens) (UniProt P54646+O43741+P54619+Q9UGJ0+Q9Y478+Q13131+Q9UGI9). Kind of experiment: Induction of AMPK phosphorylation in human HeLa cells. Type of experiment: cell-based. In short, it runs like this: as §6

The source made the active and inactive calls. The rule behind the calls is not given here.

`COc1ccc2c(c1O)OC(C)(C)c1c-2ccc2c1C(=O)N(c1ccc3c(c1)-c1ccccc1C3=O)C2=O`: the Activity in [1] worked out at 154%; in [2], 249%.

Consider `COc1ccc2c(c1O)OC(C)(C)c1c-2ccc2c1C(=O)N(c1ccccc1)C2=O`, for which the Activity in [1] was 254%; in experiment [2], 273%.

`COc1ccc2c(c1O)OC(C)(C)c1c-2ccc2c1C(=O)N(c1ccc(Cc3ccccc3)cc1)C2=O`: the Activity is 129% in experiment [1] and 169% in experiment [2].

As for `CC1(C)Oc2ccccc2-c2ccc3c(c21)C(=O)N(c1ccc(C(=O)c2ccccc2)cc1)C3=O`, the Activity came to 92% in [1] and 203% in [2].

Consider `COc1ccc2c(c1O)OC(C)(C)c1c-2ccc2c1C(=O)N(Cc1ccccc1)C2=O`, for which the Activity in experiment [1] amounted to 194%; in experiment [2], 165%.

Turning to `COc1ccc2c(c1O)OC(C)(C)c1c-2ccc2c1C(=O)N(c1ccc(-c3nc4ccccc4o3)cc1)C2=O`, the Activity in [1] amounted to 91%; in experiment [2], 92%.

Regarding `COc1ccc2c(c1)OC(C)(C)c1c-2ccc2c1C(=O)N(c1ccc(C(=O)c3ccccc3)cc1)C2=O`, the Activity in experiment [1] was 154%; in experiment [2], 159%.

`COc1ccc2c(c1O)OC1(CCCC1)c1c-2ccc2c1C(=O)N(c1ccc(C(=O)c3ccccc3)cc1)C2=O`: the results for the Activity in experiment [1] and in [2] were 51% and 113%, respectively.

As to `COc1ccc2c(c1O)OC(C)(C)c1c-2ccc2c1C(=O)N(c1ccc(C(C)=O)cc1)C2=O`, the Activity in experiment [1] is 384%; in experiment [2] it was 264%.

For `COc1ccc2c(c1O)OC(C)(C)c1c-2ccc2c1C(=O)N(c1ccc(-c3ccccc3)cc1)C2=O`, the Activity in experiment [1] worked out at 114%; in [2], 160%.

Turning to `COc1ccc2c(c1O)OC(C)(C)c1c-2ccc2c1C(=O)N(c1cccc(-c3ccccc3)c1)C2=O`, the Activity in [1] turned out to be 201%; in [2], 175%.

By EC50 is commonly meant the concentration needed to bring the measured effect to its halfway point. Turning to `COc1ccc2c(c1O)OC(C)(C)c1c-2ccc2c1C(=O)N(c1ccc(C(=O)c3ccccc3)cc1)C2=O` [AMPKINONE], in experiment [3], the EC50 is 4.3 µM. Besides, the Activity in experiment [1] is 295%; in experiment [4], “Dose-dependent effect”; in experiment [7], “Dose-dependent effect”; in experiment [11], “Dose-dependent effect”; in experiment [2], 322%; in experiment [14] it was “Dose-dependent effect”. For the same compound, the result in [5], in [8] and in [17] was inactive. Also, the outcome in [6], in experiment [9], in experiment [10], in [13], in experiment [15] and in experiment [16] was Active. Further, the outcome in experiment [18] and in [19] was Active. The compound further had a fold change (FC) in experiment [12] of 3.2.

Regarding `CC1(C)Oc2cc(F)ccc2-c2ccc3c(c21)C(=O)N(c1ccc(C(=O)c2ccccc2)cc1)C3=O`, the Activity in experiment [1] was determined as 156%; in experiment [2], 186%.

As to `COc1ccc2c(c1O)OC(C)(C)c1c-2ccc2c1C(=O)NC2=O`, the Activity in experiment [1] worked out at 123%; in experiment [2] it was 158%.

Turning to `COc1ccc2c(c1O)OC(C)(C)c1c-2ccc2c1C(=O)N(C)C2=O`, the Activity is 145% in experiment [1] and 205% in experiment [2].
